Experimental data: ChEMBL document CHEMBL5712084, “Interactome Rewiring Following Pharmacological Targeting of BET Bromodomains” (Mol Cell, 2019)
Activity calls are given as the source filed them. The rule behind the calls is not given here.

Legend:
[1] = target: Bromodomain-containing protein 2 (Homo sapiens) (UniProt P25440); settings: U2OS, dose 500.0 nM, time 20.0 sec
[2] = target: T1, Bromodomain and extra-terminal motif (BET) (Homo sapiens) (UniProt P25440+O60885+Q58F21+Q15059); settings: Flp-In-T-REx-293, dose 500.0 nM, time 10-240 min
[3] = target: Bromodomain-containing protein 3 (Homo sapiens) (UniProt Q15059); assay: Inhibition of BRD3 in human U2OS cells assessed as induction of assembly of GFP-tagged BRD3 constructs in to dense foci at 500 nM measured 12 hrs after drug washout by live cell imaging; assay type: cell-based
Chain of Bromodomain-containing protein 3 (Homo sapiens) (Q15059 2-726 limits assumed): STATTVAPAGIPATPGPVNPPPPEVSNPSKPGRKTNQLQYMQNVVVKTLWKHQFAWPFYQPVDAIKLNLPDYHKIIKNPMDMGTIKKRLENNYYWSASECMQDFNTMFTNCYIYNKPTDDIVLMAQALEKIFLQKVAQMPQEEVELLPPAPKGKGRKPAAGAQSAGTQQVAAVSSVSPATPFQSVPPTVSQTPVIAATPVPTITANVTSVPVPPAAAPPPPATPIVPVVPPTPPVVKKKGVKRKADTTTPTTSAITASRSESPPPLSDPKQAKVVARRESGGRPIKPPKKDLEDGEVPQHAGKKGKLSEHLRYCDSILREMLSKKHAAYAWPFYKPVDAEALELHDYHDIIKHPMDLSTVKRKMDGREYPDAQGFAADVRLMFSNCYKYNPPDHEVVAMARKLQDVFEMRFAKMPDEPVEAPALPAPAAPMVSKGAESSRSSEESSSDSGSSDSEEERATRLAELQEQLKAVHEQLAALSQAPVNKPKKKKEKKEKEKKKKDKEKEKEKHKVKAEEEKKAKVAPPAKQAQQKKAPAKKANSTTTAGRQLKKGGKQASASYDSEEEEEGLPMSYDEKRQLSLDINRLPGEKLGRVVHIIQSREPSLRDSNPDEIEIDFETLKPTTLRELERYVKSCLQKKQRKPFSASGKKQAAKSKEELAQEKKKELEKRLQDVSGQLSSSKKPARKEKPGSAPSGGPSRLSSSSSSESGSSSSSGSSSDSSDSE
Method in brief: (§1)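 Flp-In T-REx U-2 OS cells were grown in DMEM with GlutaMAX and 10% heat-inactivated FBS plus penicillin-streptomycin at 37°C and 10% CO2. eGFP-tagged constructs were expressed from a tetracycline-inducible pcDNA5-FRT-TO vector. Nuclear and nucleolar localisation and foci were followed by live-cell imaging.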

[4] = target: Bromodomain-containing protein 2 (Homo sapiens) (UniProt P25440); settings: U2OS, dose 500.0 nM, time 12.0 hrs
[5] = target: T1, Bromodomain and extra-terminal motif (BET) (Homo sapiens); settings: Flp-In-T-REx-293, dose 500.0 nM, time 10-240 min; remark: listed apart in the source
[6] = target: T1, Bromodomain and extra-terminal motif (BET) (Homo sapiens); settings: Flp-In-T-REx-293, dose 500.0 nM
[7] = target: T1, Bromodomain and extra-terminal motif (BET) (Homo sapiens); settings: Flp-In-T-REx-293, dose 500.0 nM, time 10-240 min; remark: listed apart in the source
[8] = system: Bromodomain-containing protein 3 (Homo sapiens), Q15059 [UNDEFINED MUTATION]; assay: Inhibition of BRD3 mutant bromodomain in human U2OS cells assessed as accumulation of BRD3 mutant in nucleolus at 500 nM by live cell imaging; assay type: cell-based
Chain of Bromodomain-containing protein 3 (Homo sapiens), Q15059 [UNDEFINED MUTATION] (Q15059 whole entry, looked up, change not shown): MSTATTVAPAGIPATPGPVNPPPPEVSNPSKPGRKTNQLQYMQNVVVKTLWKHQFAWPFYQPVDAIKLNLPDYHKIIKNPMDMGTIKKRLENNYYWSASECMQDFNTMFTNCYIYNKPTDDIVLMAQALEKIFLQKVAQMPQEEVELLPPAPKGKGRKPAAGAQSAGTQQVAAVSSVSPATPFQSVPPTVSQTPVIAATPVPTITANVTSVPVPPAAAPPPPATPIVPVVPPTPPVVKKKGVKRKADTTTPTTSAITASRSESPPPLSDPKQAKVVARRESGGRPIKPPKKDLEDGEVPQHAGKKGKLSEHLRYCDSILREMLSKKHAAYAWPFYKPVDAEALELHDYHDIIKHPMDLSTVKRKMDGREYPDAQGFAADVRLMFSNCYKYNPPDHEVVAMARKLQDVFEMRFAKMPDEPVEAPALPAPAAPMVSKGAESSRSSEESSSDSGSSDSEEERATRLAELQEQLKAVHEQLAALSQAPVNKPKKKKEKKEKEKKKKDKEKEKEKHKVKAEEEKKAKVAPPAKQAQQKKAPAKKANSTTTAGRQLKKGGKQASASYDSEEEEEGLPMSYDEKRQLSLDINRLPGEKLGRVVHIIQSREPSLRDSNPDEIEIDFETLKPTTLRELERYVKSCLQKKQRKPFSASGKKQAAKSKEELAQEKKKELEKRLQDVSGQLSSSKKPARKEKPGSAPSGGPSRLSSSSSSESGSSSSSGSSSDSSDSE
Method in brief: as §1

[9] = system: Bromodomain-containing protein 3 (Homo sapiens), Q15059 [UNDEFINED MUTATION]; assay: Inhibition of BRD3 mutant bromodomain in human U2OS cells assessed as accumulation of BRD3 mutant in to foci at 500 nM by live cell imaging; assay type: cell-based
Method in brief: as §1

[10] = target: T1, Bromodomain and extra-terminal motif (BET) (Homo sapiens); settings: Flp-In-T-REx-293, dose 500.0 nM, time 10-240 min; remark: listed apart in the source
BRD4/BRD9 (Homo sapiens) = BRD4/BRD9 (Homo sapiens) (UniProt O60885+Q9H8M2); settings: HEK293, dose 5.0 nmol
Chain of BRD4/BRD9 (Homo sapiens) (Q9H8M2 whole entry, looked up, other chains not shown): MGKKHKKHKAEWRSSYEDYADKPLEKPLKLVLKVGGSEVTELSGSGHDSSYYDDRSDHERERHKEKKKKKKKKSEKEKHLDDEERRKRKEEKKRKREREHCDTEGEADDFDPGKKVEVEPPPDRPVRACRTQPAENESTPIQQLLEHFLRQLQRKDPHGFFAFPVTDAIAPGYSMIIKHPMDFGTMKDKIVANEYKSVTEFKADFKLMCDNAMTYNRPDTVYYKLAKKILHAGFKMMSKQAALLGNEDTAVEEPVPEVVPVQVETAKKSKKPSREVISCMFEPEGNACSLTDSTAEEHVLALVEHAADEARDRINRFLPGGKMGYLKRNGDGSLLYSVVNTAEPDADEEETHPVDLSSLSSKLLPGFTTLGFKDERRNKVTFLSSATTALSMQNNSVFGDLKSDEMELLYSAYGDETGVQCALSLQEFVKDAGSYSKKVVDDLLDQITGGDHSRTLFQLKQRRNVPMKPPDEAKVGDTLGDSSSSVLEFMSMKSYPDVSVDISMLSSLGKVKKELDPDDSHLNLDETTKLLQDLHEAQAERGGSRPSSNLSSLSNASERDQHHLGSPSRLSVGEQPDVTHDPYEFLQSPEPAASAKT

[11] = target: Bromodomain-containing protein 3 (Homo sapiens) (UniProt Q15059); assay: Inhibition of BRD3 in human U2OS cells assessed as increase in association with partner protein (TCOF1, UBTF, and RNAPI) at 500 nM; assay type: cell-based
U2OS [12] = assay: Effect on localization of the nucleolar proteins (PARP1, POLR1E, and TCOF1) in human U2OS cells at 500 nM; assay type: functional, cell-based
Method in brief: as §1

[13] = system: Bromodomain-containing protein 1 (Homo sapiens), O95696 [UNDEFINED MUTATION]; assay: Inhibition of BRD1 mutant bromodomain in human U2OS cells expressing BD1 mutant assessed as diffuse nuclear localization of BD1 mutant in asynchronously growing cells at 500 nM by live cell imaging; assay type: cell-based
Chain of Bromodomain-containing protein 1 (Homo sapiens), O95696 [UNDEFINED MUTATION] (O95696 whole entry, looked up, change not shown): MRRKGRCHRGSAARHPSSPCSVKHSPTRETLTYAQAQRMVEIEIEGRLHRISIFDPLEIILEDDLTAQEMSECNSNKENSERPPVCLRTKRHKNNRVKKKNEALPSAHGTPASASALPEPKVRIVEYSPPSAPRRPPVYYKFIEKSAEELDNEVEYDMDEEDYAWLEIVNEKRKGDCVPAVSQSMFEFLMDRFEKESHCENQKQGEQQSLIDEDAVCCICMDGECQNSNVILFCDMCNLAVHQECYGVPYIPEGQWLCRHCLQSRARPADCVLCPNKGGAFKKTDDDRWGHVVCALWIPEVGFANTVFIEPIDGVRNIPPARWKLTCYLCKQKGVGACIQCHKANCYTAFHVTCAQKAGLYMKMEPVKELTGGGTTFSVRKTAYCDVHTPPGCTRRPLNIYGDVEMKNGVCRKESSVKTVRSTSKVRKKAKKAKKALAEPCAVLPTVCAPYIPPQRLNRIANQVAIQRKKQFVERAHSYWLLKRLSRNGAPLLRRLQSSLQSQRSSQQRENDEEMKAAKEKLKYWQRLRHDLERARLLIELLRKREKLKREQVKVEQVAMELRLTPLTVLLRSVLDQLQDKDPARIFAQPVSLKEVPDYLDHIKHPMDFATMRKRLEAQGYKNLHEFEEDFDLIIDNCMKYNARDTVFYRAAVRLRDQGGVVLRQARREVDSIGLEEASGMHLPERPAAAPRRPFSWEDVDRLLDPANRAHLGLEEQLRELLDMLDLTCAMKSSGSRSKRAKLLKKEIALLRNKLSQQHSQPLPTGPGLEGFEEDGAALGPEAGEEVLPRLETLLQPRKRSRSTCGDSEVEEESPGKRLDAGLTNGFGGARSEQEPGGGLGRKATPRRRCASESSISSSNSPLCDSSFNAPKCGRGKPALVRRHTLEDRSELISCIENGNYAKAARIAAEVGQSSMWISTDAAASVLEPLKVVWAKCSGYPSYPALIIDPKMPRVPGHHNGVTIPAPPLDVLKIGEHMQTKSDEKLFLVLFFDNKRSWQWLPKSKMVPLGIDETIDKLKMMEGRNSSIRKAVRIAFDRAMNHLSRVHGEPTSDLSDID
Method in brief: as §1

[14] = system: Bromodomain-containing protein 2 (Homo sapiens), P25440 [UNDEFINED MUTATION]; settings: Flp-In-T-REx-293, dose 500.0 nM, time 24.0 hrs
Chain of Bromodomain-containing protein 2 (Homo sapiens), P25440 [UNDEFINED MUTATION] (P25440 whole entry, looked up, change not shown): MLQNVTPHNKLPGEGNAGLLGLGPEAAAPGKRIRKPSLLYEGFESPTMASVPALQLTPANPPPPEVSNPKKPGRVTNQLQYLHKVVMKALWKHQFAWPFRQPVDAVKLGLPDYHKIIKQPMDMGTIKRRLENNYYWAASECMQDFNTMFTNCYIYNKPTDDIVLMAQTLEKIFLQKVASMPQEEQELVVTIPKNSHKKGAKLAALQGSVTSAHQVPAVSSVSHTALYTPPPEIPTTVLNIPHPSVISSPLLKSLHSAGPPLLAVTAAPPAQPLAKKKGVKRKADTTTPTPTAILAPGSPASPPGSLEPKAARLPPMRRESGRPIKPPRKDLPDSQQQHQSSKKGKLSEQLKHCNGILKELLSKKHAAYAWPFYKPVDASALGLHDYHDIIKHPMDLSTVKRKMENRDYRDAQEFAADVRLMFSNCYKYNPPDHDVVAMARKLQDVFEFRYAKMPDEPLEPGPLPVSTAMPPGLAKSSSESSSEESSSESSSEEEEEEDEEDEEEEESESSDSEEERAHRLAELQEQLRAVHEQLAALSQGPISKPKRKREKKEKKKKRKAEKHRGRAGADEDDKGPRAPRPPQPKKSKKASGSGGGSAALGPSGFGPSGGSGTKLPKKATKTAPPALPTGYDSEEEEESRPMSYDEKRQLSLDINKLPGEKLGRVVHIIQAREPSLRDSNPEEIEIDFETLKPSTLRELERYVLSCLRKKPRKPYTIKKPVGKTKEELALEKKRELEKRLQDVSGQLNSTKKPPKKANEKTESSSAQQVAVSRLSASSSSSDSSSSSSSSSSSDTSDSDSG

[15] = target: T1, Bromodomain and extra-terminal motif (BET) (Homo sapiens); settings: Flp-In-T-REx-293, dose 500.0 nM; remark: listed apart in the source
[16] = target: T1, Bromodomain and extra-terminal motif (BET) (Homo sapiens); settings: Flp-In-T-REx-293, dose 500.0 nM, time 10-240 min; remark: listed apart in the source
[17] = target: T1, Bromodomain and extra-terminal motif (BET) (Homo sapiens); settings: Flp-In-T-REx-293, dose 500.0 nM, time 10-240 min; remark: listed apart in the source
[18] = system: Bromodomain-containing protein 2 (Homo sapiens), P25440 [UNDEFINED MUTATION]; settings: U2OS, dose 500.0 nM
U2OS [19] = assay: Inhibition of BRD1:2 mutant bromodomain in human U2OS cells assessed as foci formation of BRD2 mutant in to foci at 500 nM by live cell imaging; assay type: cell-based
Method in brief: as §1

[20] = target: Bromodomain-containing protein 3 (Homo sapiens) (UniProt Q15059); assay: Inhibition of BRD3 in human U2OS cells assessed as induction of assembly of GFP-tagged BRD3 constructs in to dense foci at 500 nM measured within 20 seconds by live cell imaging; assay type: cell-based; settings: time 20.0 sec
Method in brief: as §1

[21] = target: T1, Bromodomain and extra-terminal motif (BET) (Homo sapiens); settings: Flp-In-T-REx-293, dose 500.0 nM, time 10-240 min; remark: listed apart in the source
[22] = target: T1, Bromodomain and extra-terminal motif (BET) (Homo sapiens); settings: Flp-In-T-REx-293, dose 500.0 nM, time 1.0 hrs
[23] = target: Bromodomain-containing protein 3 (Homo sapiens) (UniProt Q15059); assay: Inhibition of BRD3 in human Flp-In-T-REx-293 cells assessed as increase in nucleolar protein partners (RNAPI, UBTF and TCOF1 ) at 500 nM incubated for 24 hrs by BioID assay; assay type: cell-based
Method in brief: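 Stable Flp-In T-REx HEK293 lines carrying BirA*-FLAG-tagged baits were grown in hygromycin to 80% confluence. Expression was induced with 1 μg/mL tetracycline and cells were given 50 μM biotin for 24 h. Lysis was in RIPA, with streptavidin capture for 3 h at 4°C and on-bead trypsin digestion, then LC-MS/MS. BirA*-FLAG-GFP or -NLS cells served as controls. Two biological replicates were run.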

[24] = target: T1, Bromodomain and extra-terminal motif (BET) (Homo sapiens); settings: Flp-In-T-REx-293, dose 500.0 nM, time 10-240 min; remark: listed apart in the source
[25] = target: Bromodomain-containing protein 3 (Homo sapiens) (UniProt Q15059); assay: Inhibition of BRD3 in human U2OS cells assessed as displacement of BRD3 from rDNA IGS region toward the transcribed regions at 500 nM; assay type: cell-based

Chain of Bromodomain-containing protein 2 (Homo sapiens) (P25440 whole entry, looked up): as the sequence (P25440 whole entry, looked up, change not shown) above

SMILES: Cc1sc2c(c1C)C(c1ccc(Cl)cc1)=N[C@@H](CC(=O)OC(C)(C)C)c1nnc(C)n1-2
- inhibition [1]: Active
- log2FC [2]: > 2
- inhibition [3]: Active
- inhibition [4]: Active
- inhibition [5]: Active
- inhibition [6]: Active
- log2FC [7]: 2
- inhibition [8]: Active
- inhibition [9]: Active
- inhibition [10]: Active
- inhibition (BRD4/BRD9 (Homo sapiens)): inactive
- inhibition [11]: Active
- Activity (U2OS [12]): inactive
- inhibition [13]: inactive
- inhibition [14]: inactive
- inhibition [15]: Active
- log2FC [16]: > 2
- inhibition [17]: Active
- inhibition [18]: inactive
- inhibition (U2OS [19]): inactive
- inhibition [20]: Active
- inhibition [21]: Active
- inhibition [22]: Active
- inhibition [23]: Active
- inhibition [24]: Active
- inhibition [25]: Active
